Screening data deposited in PubChem BioAssay by Johns Hopkins Ion Channel Center.
Sampled rows, rich in hits. Any-hit rate of the full collection: about 2.3%.
TRPC4 PAM = TRPC4 (mouse) allosteric potentiation | Q9QUQ5 | 310,000 compounds, 0.42% hits | B-score at 10 µM | HEK293 TRPC4beta/mu-opioid, DAMGO EC20, Fluo-4 Ca2+ flux; stronger effect = higher value;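 active = B-score of calcium response area above 5 SD of library B-scores, with initial fluorescence ratio within 5 SD of library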;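 note: B-score of integrated fluorescence ratio over time as area under calcium response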
TRPC4 agonist = opens the mouse TRPC4 cation channel | 310,000 compounds, 0.49% hits | HEK293 TRPC4beta/mu-opioid, Fluo4 calcium fluorescence; stronger effect = higher value | Q9QUQ5 | B-score at 10 µM | AID 2237;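 active = B-score above 5 SD of library B-scores, and initial fluorescence ratio not above library mean plus 5 SD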;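 note: positive B-score marks a calcium rise read as TRPC4 activation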
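Technique: kinetic Fluo4 calcium fluorescence; Test system: TRPC4beta and mu-opioid receptor HEK293 stable cells; Measure: B-scored integrated calcium fluorescence ratio; Benchmarks: low control buffer alone, high control maximal DAMGO; Schedule: 45 min room-temperature Fluo4 loading, 110 s read.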
TRPC4 inh = blocks the mouse TRPC4 cation channel. Q9QUQ5. HEK293 TRPC4beta/mu-opioid, DAMGO-evoked Fluo4 calcium flux; stronger effect = lower value. B-score at 10 µM. 300,000 compounds, 0.39% hits;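 active = B-score over 3 SD under the library average, no early fluorescence shift, positive overall ratio signal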
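Assay system: HEK293 cells with stable TRPC4beta plus mu-opioid receptor expression; Probe or stimulus: DAMGO in two steps, submaximal then maximal; Dosing: single-point compound dosing; Measured by: Fluo4 calcium-dye fluorescence, kinetic read; Read-out basis: B score from integrated Fluo4 fluorescence ratio.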
TRPC6 inh = mouse TRPC6 channel inhibition; AID 2553; HEK293-TRPC6, membrane potential dye, ACh-evoked depolarization; stronger effect = lower value; 310,000 compounds, 1.1% hits; B-score at 10 µM;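 active = B-score under library mean minus 3 SD, initial fluorescence not abnormally high, positive integrated signal ratio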;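 note: B-score derived from integrated fluorescence ratio over the kinetic read; more negative B-score means stronger inhibition of depolarization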
TRPC6 activator = activates the mouse TRPC6 cation channel. B-score at 10 µM. 310,000 compounds, 0.13% hits. HEK293-TRPC6 membrane potential dye fluorescence; stronger effect = higher value. Q61143;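 active = B-score of the integrated fluorescence ratio above library mean plus 3 SD, and starting fluorescence ratio within library mean plus 5 SD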;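 note: higher score means more depolarization so channel activation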
* marks the source's active call; other numbers are inactive results.

For O=C(Nc1nccs1)c1ncc(Cl)c(Cl)c1Cl the results were TRPC4 PAM inactive, TRPC4 agonist inactive, TRPC4 inh inactive, TRPC6 inh inactive and TRPC6 activator inactive.
`COc1cc(-c2noc(C)c2-c2ccc3[nH]ccc3c2)cc(OC)c1OC` gave TRPC4 PAM inactive, TRPC4 agonist inactive, TRPC4 inh inactive, TRPC6 inh inactive and TRPC6 activator inactive.
Screening CNCCCOc1cccc(OC(C)C)c1 returned TRPC4 PAM inactive, TRPC4 agonist inactive, TRPC4 inh inactive, TRPC6 inh inactive and TRPC6 activator inactive.
For COc1cc(CNc2ccc3[nH]c(=O)[nH]c3c2)ccc1OCc1ccccc1Cl the results were TRPC4 PAM 12*, TRPC4 agonist inactive, TRPC4 inh inactive, TRPC6 inh inactive and TRPC6 activator inactive.
`CCCCN(CC)CCNC(=S)Nc1ccc2nc(N3CCN(C)CC3)cc(C)c2c1` gave TRPC4 PAM inactive, TRPC4 agonist 66*, TRPC4 inh inactive, TRPC6 inh inactive and TRPC6 activator inactive.
`Clc1ccc(COc2ccccc2CNCc2cccnc2)cc1` gave TRPC4 PAM inactive, TRPC4 agonist inactive, TRPC4 inh -6*, TRPC6 inh inactive and TRPC6 activator inactive.
For O=C(/C=C/c1ccc(F)cc1)NNC(=O)CCN1CCN(Cc2ccccc2)CC1 the results were TRPC4 PAM inactive, TRPC4 agonist 50*, TRPC4 inh inactive, TRPC6 inh inactive and TRPC6 activator inactive.
For O=C(CSc1nnc(NC(=O)c2ccccc2)s1)NCc1ccco1 the results were TRPC4 PAM inactive, TRPC4 agonist inactive, TRPC4 inh inactive, TRPC6 inh inactive and TRPC6 activator inactive.
Screening Cc1ccc(C(=O)Nc2ccc(F)cc2)cc1NC1=NC2CS(=O)(=O)CC2S1 (stereo unspecified) returned TRPC4 PAM inactive, TRPC4 agonist inactive, TRPC4 inh inactive, TRPC6 inh inactive and TRPC6 activator inactive.
`COCCN1CCN(C(=O)c2cc(COc3cc(C)ccc3C)on2)CC1` gave TRPC4 PAM inactive, TRPC4 agonist inactive, TRPC4 inh inactive, TRPC6 inh inactive and TRPC6 activator inactive.
Screening N=c1oc2ccccc2cc1C(=O)NC1CCCCCC1 returned TRPC4 PAM inactive, TRPC4 agonist inactive, TRPC4 inh inactive, TRPC6 inh inactive and TRPC6 activator inactive.
`CCOC(=O)C1CCCN(C2CCN(Cc3nc(Cc4ccccc4)no3)CC2)C1` (stereo unspecified) gave TRPC4 PAM 11*, TRPC4 agonist inactive, TRPC4 inh inactive, TRPC6 inh inactive and TRPC6 activator inactive.
`Cc1cc(C)c(S(=O)(=O)c2ccccc2C)c(OCC(C)(C)C)n1` gave TRPC4 PAM inactive, TRPC4 agonist inactive, TRPC4 inh -6*, TRPC6 inh inactive and TRPC6 activator inactive.
`CC1(C)C(=S)N(Cc2ccccc2)c2ccccc21` gave TRPC4 PAM inactive, TRPC4 agonist inactive, TRPC4 inh inactive, TRPC6 inh inactive and TRPC6 activator inactive.
Screening CC(C)(C)n1nnnc1C(c1ccc(Cl)cc1)N(Cc1cccnc1)Cc1ccco1 (stereo unspecified) returned TRPC4 PAM 42*, TRPC4 agonist inactive, TRPC4 inh inactive, TRPC6 inh inactive and TRPC6 activator inactive.
Screening CCC(c1nnnn1CCc1ccccc1)N(Cc1ccco1)Cc1cc2cccc(C)c2[nH]c1=O (stereo unspecified) returned TRPC4 PAM 11*, TRPC4 agonist inactive, TRPC4 inh inactive, TRPC6 inh inactive and TRPC6 activator inactive.
Cc1cc(N2CCN(C)CC2)n2cc(-c3ccc(F)cc3)nc2n1 was read as TRPC4 PAM 15*, TRPC4 agonist inactive, TRPC4 inh inactive, TRPC6 inh inactive and TRPC6 activator inactive.
For Oc1ccc(C(c2nnnn2CCc2ccccc2)N2CCN(c3nc4ccccc4s3)CC2)cc1 (stereo unspecified) the results were TRPC4 PAM inactive, TRPC4 agonist 77*, TRPC4 inh inactive, TRPC6 inh inactive and TRPC6 activator inactive.
Screening CCOC(=O)C1(Cc2cccc(OC)c2)CCN(Cc2ccc(OC)c(OC)c2)CC1 returned TRPC4 PAM inactive, TRPC4 agonist inactive, TRPC4 inh inactive, TRPC6 inh inactive and TRPC6 activator inactive.
